The data set has as its system MS2 coat protein. Briefly: apparent Kd, MS2 coat protein; higher = weaker binding; RNA-MaP array; FMN 200 µM where present. Summed up:
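SNAP-549-labelled MS2 coat protein, doubled from 0.7 or 1.5 nM to 3 µM, was titrated over designs transcribed by stalled E. coli RNA polymerase on Illumina sequencing-chip clusters. Titrations were run without and then with constant ligand in 100 mM Tris-HCl pH 7.5, 80 mM KCl, 4 mM MgCl2, BSA, DTT, yeast tRNA and Tween-20. The apparent Kd is the median of filtered per-cluster fits to green signal normalised to red-channel RNA signal and control-cluster median Fmax.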

The mark [1] stands for this setting: designed as: ON switch for flavin mononucleotide, no ligand.
The mark [2] stands for this setting: ligand present: flavin mononucleotide, designed as: ON switch for flavin mononucleotide.
Setting [3] is: designed as: OFF switch for flavin mononucleotide, no ligand.
Setting [4] is: ligand present: flavin mononucleotide, designed as: OFF switch for flavin mononucleotide.

These results are taken from the EternaBench riboswitch data.

“AAAACGCGGGAGAAGGCCACUUACCGUUACAUGGACGUGAGAAAUAAAUGGAGGAUAUCCCUACAUGAGGAUCACCCAUGUAAU”: the “apparent Kd” value under setting [1] was 412 nM and the “apparent Kd” value under setting [2] was 103 nM.
For “CCUAAGGAGGUAGGAUAUAGUGUGGUGGCCGGGCUCCCACGGCGAGCGGCACUAGAAGGAUCGCUACAUGAGGAUCACCCAUGU”, in that order: 10.2 nM and 9.71 nM.
On to “GCGUAUUUAAUAUUUAUAUAAUUGUCAGAAGGUGAAAAGACGACAUGAGGAUCACCCAUGUAAUUCAAGGAUAUGAUUAAGCGC”, for which the “apparent Kd” value runs as follows: under setting [1], 30.7 nM; under setting [2], 15.8 nM.
Take “GCGAAGGGAGGAUAUCCGCGCGCGCACAUGAGGAUCACCCAUGUGCGCGCGCGCGCGCGCGGAGAAGGCCCGGUGC”: the “apparent Kd” value came to 16.4 nM under setting [3] and 13.4 nM under setting [4].
In the same order, the values of “GGGAUGUGAGGAUAUACAUGAACUAUCCACUGUGCUGGGCCACAUGAGGAUCACCCAUGUAGAAGGUACGCCCA” are 66.2 nM and 168 nM.
For “GCUUAAGUAGGAUAUACUUGGGCUCGGCUGAUGUGCCUAAAACAUGAGGAUCACCCAUGUAGAAGGACUAAAGC”, in that order: 13.9 nM and 12.1 nM.
“CCUCAGUAAGGAUAUCAGCUUAGUAGGUUGGUAAUGAGAGCUGAGAAGGUACAUGAGGAUCACCCAUGUUAGUU”: the “apparent Kd” value is, setting by setting: under setting [3], 26.1 nM; under setting [4], 80.8 nM.
In the same order, the values of “CAGGUAGACUGAGGAUAUACACUAAACAGCUAGUCUAUCUAGCUGACCACAUGAGGAUCACCCAUGUAGAAGGCAGUCUGCCUG” are 18.1 nM and 39.2 nM.
For “GCUCUAUGCGAGAAGGCGUGAAACAUGAGGAUCACCCAUGUCAGAGAUAUGAGGAUAUUGCAUAGAGCAAAAGACGGAAACGUC”, the “apparent Kd” value runs as follows: under setting [1], 12.2 nM; under setting [2], 5.02 nM.
Take “AAAAUCACAUGAGGAUCACCCAUGUACCGAGUUAAGGCUACAUAGGAUAUGACAAGUAUAGCUUGUCAGAAGGGUGAGUCUCGC”: the “apparent Kd” value runs as follows: under setting [1], 58.2 nM; under setting [2], 97.7 nM.
Consider “GUUAUUUAUGUAGGAUAUGCGAGGCGAGCCUAAGCAGAAGGACAUGAGGAUCACCCAUGUAUUGCGGUUUGUGUUCAGAUCGCU”, for which the “apparent Kd” value came to 27.3 nM under setting [3] and 84.9 nM under setting [4].
For “GUGGUGCAUAUACGUGGAUGUACAUGAGGAUCACCCAUGUGAGAGGAUAUGCGGAUACUAGCUCAGCAGAAGGCUUACAAAUGA”, in that order: 15.2 nM and 45.8 nM.
In the case of “GACUUGCGCACAGGAUAUCCACGGAGCGGACGUGGAGAAGGGUGACAUGAGGAUCACCCAUGUACGUAAGUCUGGAUCACAUCC”, the “apparent Kd” value was 41.8 nM under setting [1] and 19.5 nM under setting [2].
In the same order, the values of “UCAUAUUUACAAGGAUAUCAAUUAUUUAUACAUCCUACAUGAGGAUCACCCAUGUUUUUAUAUUUUGAGAAGGUGUAAUGUCGG” are 44.4 nM and 40.4 nM.
Turning to “CCACCCUGAGGAUAUCCACCCUCAUACAUGAGGAUCACCCAUGUUCAUCCCUGAGUUCCCGGAGAAGGCAGAUUCC”, the “apparent Kd” value under setting [3] was found to be 55.3 nM and the “apparent Kd” value under setting [4] was determined as 47.5 nM.
In the same order, the values of “AAUUCACAUGAGGAUCACCCAUGUCAGGAUAUGGUUUCACGUUUUUCUUUGCUUGAGGCCAGAAGGGACAGCUA” are 62.8 nM and 68.5 nM.
As for “GUGUACAGAGGAUAUACUUGAAUCUAGCGAAGCUAGGUUUGACAUGAGGAUCACCCAUGUAGAAGGCUGUACAC”, the “apparent Kd” value worked out at 15.3 nM under setting [3] and 20.5 nM under setting [4].
As to “ACGGAACAUGAGGAUCACCCAUGUAUCUGAGAUAAGGUCUCGCAGGAUAUUCAGAGAAGCCUAUCGGAGAAGGGUGACACCAAA”, the “apparent Kd” value by setting is: under setting [1], 38.4 nM; under setting [2], 15.5 nM.
In the case of “AGUAUGCGGCAGGAUAUCCAUCCGCGGUGUGGUGGAGAAGGGCUGACAUGAGGAUCACCCAUGUGCGUCCUGUA”, the “apparent Kd” value was determined as 23.6 nM under setting [3] and 37.9 nM under setting [4].
In the case of “CCGUUGAUAGGACAGGAUAUGACUGUCGUCACAUGAGGAUCACCCAUGUCCCGGCAAUGCCACCGUUAGAAGGGUCCCGUCUCGG”, the “apparent Kd” value under setting [1] was determined as 18.8 nM and the “apparent Kd” value under setting [2] amounted to 19.2 nM.
For “AAAUAAAGGACUGAGGAUAUACCACAUGAAACAUGAGGAUCACCCAUGUAAUAAUACAAAGGGUGGUAGAAGGUAGUCCACAAACA”, in that order: 34.9 nM and 16.8 nM.
Turning to “CAGGUAGACUGAGGAUAUACACUAAACAGCUAGUCUAUCUAGCUGAUCACAUGAGGAUCACCCAUGUAGAAGGCAGUCUGCCUG”, the “apparent Kd” value reads like this: under setting [3], 19.6 nM; under setting [4], 56.5 nM.
Take “CGAUGAGGAGUGAGGAUAUCGUGUUCGAAAGAACGUGAGAAGGCACAUGAGGAUCACCCAUGUGAUCCUUAUCG”: the “apparent Kd” value by setting is: under setting [3], 28.3 nM; under setting [4], 67.9 nM.
Consider “ACCUCACAUGAGGAUCACCCAUGUCAGGAUAUACCCAAAGCUGCGAAAAUAUCCAGCUGUAGAAGGGACAGGCU”, for which the “apparent Kd” value under setting [3] was 13.9 nM and the “apparent Kd” value under setting [4] was found to be 16.1 nM.
